Results on two compounds are retold here after PMC5224916 (Journal of controlled release : official journal of the …, 2016).

The test system of series [1] is intestinal epithelium (duodenum villi). The series can be described thus: In vivo intestinal uptake of nanoparticles. As to conditions: 0.5 mg/kg oral gavage, 2 h, CD-1 and nude mice. Details: species or system CD-1 mice and nude mice.
Series [2] relates to Caco2, MCF7, and MDA-MB-231 cells. The series can be described thus: In vitro cellular uptake assays. Conditions: 2 h incubation. It counts as cell-based, human. A digest of the protocol: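 Caco2, MCF7 and MDA-MB-231 cells were incubated 2 h with free DiD or DiD-loaded plain or Fc-targeted nanoparticles, then fixed in 4% formalin in PBS. Membranes were labelled with a lipophilic dye and nuclei counterstained with DAPI; cells were examined by fluorescence microscopy. For competition, cells were pretreated 30 min with IgG Fc fragments.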

Series [3] in a line: Plasma pharmacokinetics after oral administration. It counts as in vivo. As to conditions: 160 mg/kg oral, female CD-1 mice. In a few lines:
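Female CD-1 mice were randomised into three groups and given a single oral dose of 160 mg/kg: free compound in PEG400:ethanol:saline (57.1:14.3:28.6), plain nanoparticles or Fc-targeted nanoparticles.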

The subject of a further series is Caco2 cell monolayers. The series can be described thus: Caco2 cell monolayer permeability assay. Format: in vitro ADME, human. Conditions: apical to basolateral, 5 µg/mL, 120 min, 37°C, HPLC. A digest of the protocol:
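Caco2 cells grown on polycarbonate Transwell inserts, with monolayer integrity followed by TEER. Free or nanoparticle-formulated test compound (5 µg/mL) added apically; apical-to-basolateral transport tracked over 120 min by HPLC. Papp = (∂Q/∂t)/(A×C₀). For competition, cells were pretreated 30 min with IgG Fc fragments; transported Fc was quantified by human IgG Fc ELISA. Means ± SEM, at least three independent experiments.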

The next series addresses MDM2 (Homo sapiens, UniProt Q00987). The series can be described thus: Western blotting of MDM2, p53 and p21 in breast cancer cells. Format: cell-based. Conditions: 20 ng/mL, 24 h, MCF7 and MDA-MB-231 cells.
Series [4] concerns MDA-MB-231 orthotopic tumors. The series can be described thus: MDA-MB-231 orthotopic tumor model, in vivo efficacy. Details: species or system nude mice. Conditions: 160 mg/kg/day oral. A digest of the protocol:
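Female athymic nu/nu mice, 4–6 weeks, received 1×10⁶ MDA-MB-231 cells in the second thoracic mammary fat pad under anaesthesia. After 2 weeks, mice were split into groups of 10. Dosing was by oral gavage, 5 days/week for 24 days: free compound in PEG400:ethanol:saline (57.1:14.3:28.6) or nanoparticles at 160 mg/kg/day, Fc-targeted form at 80 or 160 mg/kg/day; controls got vehicle. Mice with lung metastasis were counted at the end.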

Another series relates to MCF7 cells. The series can be described thus: Cell cycle distribution assay. It counts as cell-based, human. As to conditions: MCF7, 24 h, tested 0, 20, 50, 100 ng/mL.
The test system of a further series is MDA-MB-231 cells. The series can be described thus: Cell cycle distribution assay. Conditions: MDA-MB-231, 24 h, tested 0, 20, 50, 100 ng/mL. It counts as cell-based, human.

SMILES strings stand for the structures.

MDM2, sequence (Q00987 whole entry): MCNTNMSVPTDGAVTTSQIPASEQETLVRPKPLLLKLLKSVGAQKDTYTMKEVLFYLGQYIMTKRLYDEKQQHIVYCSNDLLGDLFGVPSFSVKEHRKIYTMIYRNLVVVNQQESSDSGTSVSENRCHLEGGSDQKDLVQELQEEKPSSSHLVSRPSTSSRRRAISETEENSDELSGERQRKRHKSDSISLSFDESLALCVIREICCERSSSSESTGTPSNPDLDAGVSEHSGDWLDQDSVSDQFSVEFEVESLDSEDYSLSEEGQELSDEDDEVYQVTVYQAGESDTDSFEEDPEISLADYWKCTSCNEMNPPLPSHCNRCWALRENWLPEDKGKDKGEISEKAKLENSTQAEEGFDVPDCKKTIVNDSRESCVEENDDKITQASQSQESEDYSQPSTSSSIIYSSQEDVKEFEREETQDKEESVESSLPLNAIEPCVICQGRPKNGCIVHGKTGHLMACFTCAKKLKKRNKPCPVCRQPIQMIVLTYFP

For the compound `CCCCCCCCCCCCCCCCCCN1C(=CC=CC=CC2=[N+](CCCCCCCCCCCCCCCCCC)c3ccccc3C2(C)C)C(C)(C)c2ccccc21.[O-][Cl+3]([O-])([O-])[O-]` [DiD, 1,1'-dioctadecyl-3,3,3',3'-tetramethylindodicarbocyanine perchlorate], in series [1], the “DiD fluorescence in the villi of the duodenum” value is recorded as “not observed”. Also, the “Cellular uptake of DiD (fluorescence microscopy)” value in series [2] was “unable to diffuse into the cells”.

Regarding `COc1ccc2[nH]c3c(-c4cccc5ccccc45)nccc3c2c1` [SP141], the “Cmax (peak plasma concentration of SP141)” value in series [3] amounted to 4300 ng/mL. Further, the “Apparent permeability coefficient (Papp)” value in the series on Caco2 cell monolayers came to 70 ×10⁻⁶ cm/s. The “Effect on MDM2, p53 and p21 expression” value at MDM2 is “did not show significant effects”. In addition, the “Inhibition of MDA-MB-231 tumor growth” value in series [4] (5 days/week, Day 24) is on record as 51%. Further, the “Incidence of lung metastasis (mice with metastatic lesions in the lungs)” value in series [4] (24 days, 10 mice/group) is 4/10. Besides, the “Concentration at which G2/M phase cell cycle arrest starts to be induced” value in the series with MCF7 cells and in the series with MDA-MB-231 cells was 100 ng/mL in each case.
